The source of these data is paper PMC5008178 (Molecular Microbiology, 2015).

The target in one data set is Tar (Escherichia coli, UniProt P07017). Nature of the data set: FRET response in receptorless cells expressing Tar as sole receptor. In kind it is cell-based. As to conditions: Tar-only cells; for response mediated by Tar, in words: sub-millimolar range. The method in brief:
(§1)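 Receptorless E. coli VS181 [Δ(cheY cheZ) Δ(tar tsr tap trg aer)] carries the CheY‑YFP/CheZ‑CFP pair (pVS88) and a plasmid with the single receptor. Cells are grown in TB at 34°C, 275 r.p.m., with inducers, and harvested at OD600 0.6. Buffer‑adapted cells get step addition and then removal of amino acid. YFP/CFP ratio (kinase activity) is read by fluorescence microscopy.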

Another data set addresses Tsr (Escherichia coli, UniProt P02942). Nature of the data set: FRET response in receptorless cells expressing Tsr as sole receptor. In kind it is cell-based. Particulars: for response mediated by Tsr, in words: Tsr-only cells, sub-millimolar range. Summed up:
as §1

The test system of data set [1] is chemotaxis pathway in B. subtilis. Description: microbe, parasite or virus in culture. In kind it is cell-based, Bacillus subtilis. As to conditions: for EC50: read-out: EC50 of attractant FRET response.
Data set [2] has as its system chemotaxis pathway in E. coli. Nature of the data set: microbe, parasite or virus in culture. In kind it is cell-based, Escherichia coli. Particulars: for EC50: Escherichia coli; for repellent response in wild type, in words: wild-type E. coli cells, tested up to 1 mM where no response.
In the next data set the test system is E. coli. Description: Growth inhibition by individual amino acids in M9 glucose medium. In kind it is cell-based, Escherichia coli. As to conditions: 1 mM amino acid, M9 minimal glucose medium, culture density after 8 h. Summed up: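 Cells grown in modified M9 (47 mM Na2HPO4, 22 mM KH2PO4, 8 mM NaCl, 2 mM MgSO4, 100 μM CaCl2) with glucose as carbon source. A single L‑amino acid (1 mM final) was added at the start; 37°C, 120 r.p.m. OD600 read after 8 h and normalised to a control culture without added amino acid.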

The mark [3] stands for this setting: read-out: EC50 of attractant FRET response.
[4] abbreviates: read-out: EC50 of repellent response.

Like-named read-outs stand apart in the source and are kept apart here.

Tar, sequence (P07017 whole entry): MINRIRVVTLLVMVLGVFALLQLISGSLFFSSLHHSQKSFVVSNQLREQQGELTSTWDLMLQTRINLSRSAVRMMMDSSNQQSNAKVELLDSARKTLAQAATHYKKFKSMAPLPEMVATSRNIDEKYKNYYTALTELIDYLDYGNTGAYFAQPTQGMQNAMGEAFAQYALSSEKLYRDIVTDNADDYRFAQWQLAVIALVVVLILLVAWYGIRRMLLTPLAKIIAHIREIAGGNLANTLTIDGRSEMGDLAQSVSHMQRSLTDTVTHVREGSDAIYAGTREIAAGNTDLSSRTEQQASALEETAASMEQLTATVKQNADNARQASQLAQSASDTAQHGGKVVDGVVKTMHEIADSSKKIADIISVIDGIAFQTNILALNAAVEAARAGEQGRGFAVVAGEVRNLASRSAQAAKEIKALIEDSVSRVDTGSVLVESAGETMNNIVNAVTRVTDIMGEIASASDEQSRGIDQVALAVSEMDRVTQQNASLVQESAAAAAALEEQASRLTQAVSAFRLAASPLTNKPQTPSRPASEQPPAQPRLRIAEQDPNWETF
Tar, sequence (P0A964 whole entry partner): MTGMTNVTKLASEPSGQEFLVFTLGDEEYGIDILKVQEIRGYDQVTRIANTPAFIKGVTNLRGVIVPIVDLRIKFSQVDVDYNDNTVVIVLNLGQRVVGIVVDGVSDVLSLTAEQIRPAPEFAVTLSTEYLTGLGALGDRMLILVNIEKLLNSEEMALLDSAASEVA
Tar, sequence (P07363 whole entry partner): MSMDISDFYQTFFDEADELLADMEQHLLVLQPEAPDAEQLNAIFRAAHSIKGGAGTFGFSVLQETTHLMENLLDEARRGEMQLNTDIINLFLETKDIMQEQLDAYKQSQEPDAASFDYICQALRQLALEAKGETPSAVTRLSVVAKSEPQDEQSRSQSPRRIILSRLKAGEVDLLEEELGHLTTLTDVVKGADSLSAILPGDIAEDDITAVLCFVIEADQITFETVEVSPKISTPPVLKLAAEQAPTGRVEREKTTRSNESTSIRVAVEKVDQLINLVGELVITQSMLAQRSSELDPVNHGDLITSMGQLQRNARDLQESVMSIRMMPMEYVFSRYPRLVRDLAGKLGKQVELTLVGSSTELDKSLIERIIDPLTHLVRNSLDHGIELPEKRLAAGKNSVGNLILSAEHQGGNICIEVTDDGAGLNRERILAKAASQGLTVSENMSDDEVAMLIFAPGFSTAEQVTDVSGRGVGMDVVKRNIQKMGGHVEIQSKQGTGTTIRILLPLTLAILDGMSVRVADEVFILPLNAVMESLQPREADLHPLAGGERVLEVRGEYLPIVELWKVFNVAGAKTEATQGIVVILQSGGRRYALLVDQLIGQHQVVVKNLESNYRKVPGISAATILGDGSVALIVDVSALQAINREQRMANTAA
Tsr, sequence (P02942 whole entry): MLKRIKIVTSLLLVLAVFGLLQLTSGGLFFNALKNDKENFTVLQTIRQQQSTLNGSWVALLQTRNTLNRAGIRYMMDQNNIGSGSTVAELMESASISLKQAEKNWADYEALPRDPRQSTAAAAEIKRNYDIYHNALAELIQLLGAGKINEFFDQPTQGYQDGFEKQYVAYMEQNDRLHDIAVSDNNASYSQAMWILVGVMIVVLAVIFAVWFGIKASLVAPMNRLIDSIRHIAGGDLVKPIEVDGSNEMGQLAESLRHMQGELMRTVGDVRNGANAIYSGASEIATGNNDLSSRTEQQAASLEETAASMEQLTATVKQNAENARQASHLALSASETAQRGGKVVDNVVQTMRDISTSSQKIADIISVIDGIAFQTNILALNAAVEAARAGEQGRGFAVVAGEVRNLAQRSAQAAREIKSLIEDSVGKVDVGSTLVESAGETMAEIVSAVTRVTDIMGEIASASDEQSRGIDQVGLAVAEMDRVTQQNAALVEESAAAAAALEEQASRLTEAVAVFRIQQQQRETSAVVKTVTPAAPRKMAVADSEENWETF
Tsr, sequence (P0A964 whole entry partner): as the sequence (P0A964 whole entry partner) above
Tsr, sequence (P07363 whole entry partner): as the sequence (P07363 whole entry partner) above

Consider `C[C@H](N)C(=O)O` [Alanine], for which the “response mediated by Tar, in words” value at Tar is listed as “attractant responses”. On Tsr, the “response mediated by Tsr, in words” value is “attractant responses”.

Broadly, the EC50 is the concentration that produces a half-maximal response. Take `NC(=O)C[C@H](N)C(=O)O` [Aparagine, Asparagine]: on Tar, the “response mediated by Tar, in words” value is on record as “attractant responses”. In data set [1] (Bacillus subtilis), the EC50 was < 1 µM. The “response mediated by Tsr, in words” value on Tsr was “attractant responses”.

As for `N=C(N)NCCC[C@H](N)C(=O)O` [Arginine], the “FRET response in words” value in data set [1] (B. subtilis) is recorded as “did not elicit clear responses”.

Regarding `N[C@@H](CC(=O)O)C(=O)O` [Aspartate], the figures for the EC50 in data set [2] (setting [3]) and in data set [1] (Bacillus subtilis) were < 10 µM and > 1000 µM, respectively. For the same molecule, the “repellent response in wild type, in words” value in data set [2] is given as “no obvious repellent response”. Further, the “response mediated by Tar, in words” value at Tar is given as “attractant responses”. Further, the “repellent response in Tsr-only cells, in words” value on Tsr was “weak repellent responses”.

As for `N[C@@H](CS)C(=O)O` [Cysteine], the EC50 in data set [2] (setting [3]) was < 10 µM; in data set [1] (Bacillus subtilis), < 1 µM. In addition, at Tar, the “response mediated by Tar, in words” value was “attractant responses”. For the same molecule, the growth inhibition entry in the data set with E. coli is listed as “significant growth inhibition”. Further, at Tsr, the “response mediated by Tsr, in words” value is on record as “attractant responses”.

Regarding `N[C@@H](CCC(=O)O)C(=O)O` [Glutamate], the “repellent response in wild type, in words” value in data set [2] is on record as “no obvious repellent response”. Besides, the “response mediated by Tar, in words” value at Tar is recorded as “attractant responses”. Further, the 50% effective concentration (EC50) in data set [1] (B. subtilis) was > 1000 µM. The “repellent response in Tsr-only cells, in words” value at Tsr is on record as “weak repellent responses”.

For the molecule `NC(=O)CC[C@H](N)C(=O)O` [Glutamine], the “repellent response in wild type, in words” value in data set [2] is recorded as “no obvious repellent response”. The “repellent response in Tsr-only cells, in words” value at Tsr is “weak repellent responses”.

`NCC(=O)O` [Glycine]: on Tar, the “response mediated by Tar, in words” value was “attractant responses”. The “response mediated by Tsr, in words” value at Tsr is listed as “attractant responses”.

On to `N[C@@H](Cc1c[nH]cn1)C(=O)O` [Histidine], for which the “repellent response in wild type, in words” value in data set [2] is listed as “no obvious repellent response”. Also, the “FRET response in words” value in data set [1] (B. subtilis) is “lesser maximal activation”. Moreover, the “repellent response in Tsr-only cells, in words” value at Tsr was “weak repellent responses”.

As for `CC[C@H](C)[C@H](N)C(=O)O` [Isoleucine], the EC50 in data set [2] (setting [4]) was in the range of 100 to 3000 µM. In data set [2], the “repellent response in wild type, in words” value is listed as “clear repellent responses”.

Take `CC(C)C[C@H](N)C(=O)O` [Leucine]: the 50% effective concentration (EC50) in data set [2] (setting [4]) is 100 to 3000 µM. In addition, the “repellent response in wild type, in words” value in data set [2] is listed as “clear repellent responses”. Besides, the growth inhibition result in the data set with E. coli is recorded as “significant growth inhibition”.

In the case of `NCCCC[C@H](N)C(=O)O` [Lysine], the “FRET response in words” value in data set [1] (B. subtilis) was “did not elicit clear responses”.

For the molecule `CSCC[C@H](N)C(=O)O` [Methionine], in data set [2], the “attractant response in words” value is reported as “weak attractant responses”. For the same molecule, on Tar, the “response mediated by Tar, in words” value is “attractant responses”.

As to `N[C@@H](Cc1ccccc1)C(=O)O` [Phenyalanine, phenylalanine], the “repellent response in wild type, in words” value in data set [2] is on record as “no obvious repellent response”. In addition, at Tsr, the “repellent response in Tsr-only cells, in words” value is “weak repellent responses”.

Consider `O=C(O)[C@@H]1CCCN1` [Proline], for which the EC50 in data set [1] (Bacillus subtilis) is < 1 µM.

Take `N[C@@H](CO)C(=O)O` [Serine]: in data set [2] (setting [3]), the EC50 was < 10 µM. In addition, at Tar (saturating concentration), the “level at which the response saturated” value was ~20 % of the initial activity. Moreover, the “response mediated by Tar, in words” value at Tar was “attractant responses”. Further, in the data set with E. coli, the growth inhibition entry was “significant growth inhibition”. Besides, the “response mediated by Tsr, in words” value at Tsr is “attractant responses”.

Regarding `C[C@@H](O)[C@H](N)C(=O)O` [Threonine], the “attractant response in words” value in data set [2] (wild-type E. coli, millimolar concentrations) was “weak attractant responses”.

For `N[C@@H](Cc1c[nH]c2ccccc12)C(=O)O` [Tryptophan], in data set [2] (setting [4]), the EC50 lay within 100 to 3000 µM. For the same molecule, the “repellent response in wild type, in words” value in data set [2] is recorded as “clear repellent responses”. Moreover, the “FRET response in words” value in data set [1] (B. subtilis) was “lesser maximal activation”.

`N[C@@H](Cc1ccc(O)cc1)C(=O)O` [Tyrosine]: the “FRET response in words” value in data set [1] (B. subtilis) is “lesser maximal activation”.

Regarding `CC(C)[C@H](N)C(=O)O` [Valine], in data set [2] (setting [4]), the EC50 lay in the range of 100 to 3000 µM. For the same molecule, the “repellent response in wild type, in words” value in data set [2] was “clear repellent responses”. Also, the growth inhibition result with E. coli is “significant growth inhibition”.
